Compound activity from PubChem BioAssay.
Apaf1 activ = human Apaf-1 activation | O14727 | Apaf-1 apoptosome caspase-3 activation, DEVD-Rh110 fluorescence; hits give low values | activity change, negative = activation, % at 20 µM | 0.31% of 330,000 active | AID 489031;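 active = activity change at or below -40% at 20 µM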
Target sequence (O14727 whole entry, looked up): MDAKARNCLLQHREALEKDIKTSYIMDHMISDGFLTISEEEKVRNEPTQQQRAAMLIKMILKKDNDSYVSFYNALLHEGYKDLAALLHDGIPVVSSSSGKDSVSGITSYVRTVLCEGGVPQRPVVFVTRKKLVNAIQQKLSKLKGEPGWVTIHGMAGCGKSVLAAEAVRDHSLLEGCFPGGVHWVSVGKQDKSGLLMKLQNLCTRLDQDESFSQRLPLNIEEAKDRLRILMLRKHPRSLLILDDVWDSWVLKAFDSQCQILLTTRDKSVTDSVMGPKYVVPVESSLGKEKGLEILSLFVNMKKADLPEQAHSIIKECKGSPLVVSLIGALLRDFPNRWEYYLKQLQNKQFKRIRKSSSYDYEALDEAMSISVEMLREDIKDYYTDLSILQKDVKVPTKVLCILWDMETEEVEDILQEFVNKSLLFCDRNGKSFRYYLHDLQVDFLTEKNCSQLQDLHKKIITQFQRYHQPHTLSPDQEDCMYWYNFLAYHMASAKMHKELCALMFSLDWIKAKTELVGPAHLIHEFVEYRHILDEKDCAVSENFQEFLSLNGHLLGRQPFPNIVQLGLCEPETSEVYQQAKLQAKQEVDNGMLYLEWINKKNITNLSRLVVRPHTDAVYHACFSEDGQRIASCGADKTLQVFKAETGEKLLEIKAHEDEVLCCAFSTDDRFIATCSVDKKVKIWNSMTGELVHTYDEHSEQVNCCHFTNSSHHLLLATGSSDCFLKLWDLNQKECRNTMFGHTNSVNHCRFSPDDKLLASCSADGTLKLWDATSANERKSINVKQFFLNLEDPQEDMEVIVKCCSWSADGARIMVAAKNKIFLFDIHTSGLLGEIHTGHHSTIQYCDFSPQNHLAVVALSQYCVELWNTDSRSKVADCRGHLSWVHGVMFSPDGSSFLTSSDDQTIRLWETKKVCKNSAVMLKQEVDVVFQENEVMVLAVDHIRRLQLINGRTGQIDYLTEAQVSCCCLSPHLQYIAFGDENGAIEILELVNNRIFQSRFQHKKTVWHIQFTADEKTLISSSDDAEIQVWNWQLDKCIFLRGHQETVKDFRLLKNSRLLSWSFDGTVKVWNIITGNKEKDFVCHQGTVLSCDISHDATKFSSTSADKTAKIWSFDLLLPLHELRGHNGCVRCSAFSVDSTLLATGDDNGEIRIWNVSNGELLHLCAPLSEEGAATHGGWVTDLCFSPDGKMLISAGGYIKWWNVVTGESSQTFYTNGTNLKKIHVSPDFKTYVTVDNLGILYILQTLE
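Assay system – biochemical Apaf-1 apoptosome reconstitution · Medium – 20 mM HEPES buffer, pH 7.5, containing CHAPS and BSA · Incubation – 30 min preincubation, 50 min reaction, room temperature · Measured by – Caspase-3-released Rh110 fluorescence, 540 nm emission, 480 nm excitation · Read-out – Caspase-3 cleavage activity downstream of Apaf-1 activation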
Rh110 interf act = interferes with Rh110 fluorescence, flagging false Apaf-1 activators | 980 tested, under 10 active | Rh110 fluorescence interference, quenched caspase reaction, Ex480/Em540 | shares compounds with Apaf1 activ | fluorescence interference (activity change), % at 20 µM, hits read low | AID 504616;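 active = mean activity change at or below -40% when tested at 20 µM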
Apaf-1 act conf2 = confirmation of human Apaf-1 activators | activity change, negative = activation, % at 20 µM | 5% of 980 active | AID 504617 | reconstituted apoptosome caspase-3 activity, DEVD-Rh110 fluorescence; hits give low values | shares compounds with Apaf1 activ;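 active = mean activity change at or below -40%, meaning activation of 40% or more, at 20 µM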
Apaf1 act interf = Apaf-1 activator counter-screen fluorescence artifact. shares compounds with Apaf1 activ. fluorescence interference counterscreen, Apaf-1 activator assay. EC50, µM. 55 tested, under 10 active. AID 588592; call rule not given here
Large screens that a line does not name were inactive (follow-up assays come after a bar, where shown). Only a sample is shown.

Cc1[nH][nH]c(=O)c1C(c1ccc(-c2ccc(F)cc2)o1)c1c(C)[nH][nH]c1=O	none
Cc1cc(N2CCCCC2)nc(N2CCOCC2)n1	Apaf1 activ -57 | Rh110 interf act inactive | Apaf-1 act conf2 inactive
Clc1nc(Nc2ccc(N3CCOCC3)cc2)c2ccccc2n1	Apaf1 activ -393 | Rh110 interf act inactive | Apaf-1 act conf2 inactive
COc1cccc(-c2cn3nc4c(nc3n2)CCCC4)c1	none
CC(C)(C)c1ccc(-c2nn(CCC#N)cc2/C=N/O)cc1	none
O=C1OC(Nc2ccc3ncccc3c2)c2ccccc21 (stereo not drawn)	none
CCOC(=O)CNCCC(=O)c1ccc(Br)cc1	none
CCCc1[nH]nc2c1C(c1ccc(OC)c(CSC3=NCCS3)c1)C(C#N)=C(N)O2 (stereo not drawn)	none
COc1ccc(C(CCN2CCCCC2)c2c(OC)cc(OC)c3c(-c4ccccc4)cc(=O)oc23)cc1 (stereo not drawn)	none
CCC(C)(C)c1ccc(OCCCC[n+]2ccc(C)cc2)c(C(C)(C)CC)c1	none
Cc1ccc(-c2nn3c(C)nnc3c3ccccc23)cc1S(=O)(=O)NCc1ccco1	none
CCNC(=S)Nc1cccc(NC(=O)c2ccccc2O)c1	Apaf1 activ -206 | Rh110 interf act inactive | Apaf-1 act conf2 inactive
CCOc1ccc2oc(C(=O)N(C)CC(=O)Nc3ccc(OCC)c(OCC)c3)c(C)c2c1	Apaf1 activ -55 | Rh110 interf act inactive | Apaf-1 act conf2 inactive
Oc1ccc(C=Nc2cccc3ccccc23)c(O)c1	none
CCN1CCN(Cc2ccc(NC(=O)c3ccc(C)c(NC(=O)C(=O)c4c[nH]c5ccccc45)c3)cc2C(F)(F)F)CC1	none
CCOC(=O)N1CCC(NC(=O)CN2C(=O)CSc3ncccc32)CC1	none
CC(=O)c1cccc(NC(=O)CSc2ccc(-c3ccco3)nn2)c1	none
CCN(CC)CCOC(=O)c1ccc(NC(=O)CCCN2C(=O)S/C(=C/c3ccc(OC)cc3)C2=S)cc1	none
COc1ccc(OCC(=O)N/N=C(\C)c2cccs2)cc1	Apaf1 activ -81 | Rh110 interf act inactive | Apaf-1 act conf2 inactive
CCCCn1c(N)c(N(CC)C(=O)CN2C(=O)NC(C)(c3ccccc3)C2=O)c(=O)[nH]c1=O (stereo not drawn)	Apaf1 activ -440.7 | Rh110 interf act inactive | Apaf-1 act conf2 inactive
COc1ccc(SC[C@H](C)CN2CC[C@H](NC(=O)OCc3ccccc3)CCC2=O)cc1	none
Cc1[nH]c2ccc(CNS(=O)(=O)c3ccc(S(=O)(=O)N4CCOCC4)cc3)cc2c1C	Apaf1 activ -48 | Rh110 interf act inactive | Apaf-1 act conf2 inactive
CC(C)Oc1ccc(N2CC(C(=O)Nc3ccc(N4CCOCC4)cc3)CC2=O)cc1 (stereo not drawn)	Apaf1 activ -106.6 | Rh110 interf act inactive | Apaf-1 act conf2 inactive
COC(=O)CCC(=O)OC1(C)C(=O)C2=CN(CCN3CCOCC3)C(c3ccc(OC)cc3)=CC2=C(Br)C1=O (stereo not drawn)	none
CCOC(=O)C1CCCN(C2=C(NS(=O)(=O)c3ccc(Br)cc3)C(=O)c3ccccc3C2=O)C1 (stereo not drawn)	none | Apaf1 act interf inactive
[O-]/C(=C(\C(=S)Nc1cccc2ccccc12)[n+]1ccccc1)c1ccc(Cl)s1	none
Cn1nc(-c2ccc(Cl)cc2)c2cc(C(=O)NCCCN3CCCC3)sc21	none
CC1(C)C=C2C(=NN(c3ccccc3)C(N)=C2C#N)CO1	none
CCOc1cccc(CNc2ccc(O)cc2)c1OCc1ccccc1Cl	none
O=C(c1ccco1)[C@@H]1[C@@H]2C(=O)N(c3ccccc3)C(=O)[C@@H]2C2c3ccccc3C=CN21 (stereo partly drawn)	none
Cc1oc2c(c1C(=O)O)C(=O)c1ccccc1C2=O	none
NC(=O)N(CCC(=O)O)c1ccccc1	Apaf1 activ -47 | Rh110 interf act inactive | Apaf-1 act conf2 inactive
Cc1cc(-c2nnc(CCC(=O)NC(C)(C)C34CC5CC(CC(C5)C3)C4)o2)no1	Apaf1 activ -55 | Rh110 interf act inactive | Apaf-1 act conf2 inactive
CCN1CCc2c(sc(NC(=O)c3ccc(C(=O)c4ccccc4)cc3)c2C(N)=O)C1	none
COc1ccccc1C(=O)NC(CCSC)C(=O)N1CCC(Cc2ccccc2)CC1 (stereo not drawn)	none
COCCCC1CCN(Cc2nc(-c3ccccc3)no2)CC1	Apaf1 activ -51 | Rh110 interf act inactive | Apaf-1 act conf2 inactive
CC(C)[C@H](CN1CCC[C@H]1CN1C(N)=NC[C@@H]1Cc1ccccc1)N1C[C@@H](Cc2ccccc2)N(CCc2ccc(Cl)c(Cl)c2)C1=N	none
Cc1nc2sccn2c(=O)c1CCN1CCC(=C(c2ccc(F)cc2)c2ccc(F)cc2)CC1	none
CN(CC(=O)Nc1cccc(F)c1)C(=O)c1sc2ccccc2c1Cl	none
Cn1c(=O)c2c(SCC(=O)NC3CCCC3)nc(CC(C)(C)C)nc2n(C)c1=O	Apaf1 activ -508 | Rh110 interf act inactive | Apaf-1 act conf2 inactive
CC(=O)N1CCC(=O)Nc2ccc([N+](=O)[O-])cc21	Apaf1 activ -64 | Rh110 interf act inactive | Apaf-1 act conf2 inactive
CN(CCO)C(=O)c1c(NC(=O)c2ccccc2)sc2c1CCCC2	Apaf1 activ -362 | Rh110 interf act inactive | Apaf-1 act conf2 inactive
O=C(Nc1ccc2ccccc2n1)Nc1cccs1	Apaf1 activ -58 | Rh110 interf act inactive | Apaf-1 act conf2 inactive
CCOC(=O)C1CCN(C(=O)c2ccc3c(c2)NC(=O)/C(=C\c2cccc(C)c2)S3)CC1	none
CCCNc1c(F)c(F)c2c(C)c3ccccc3nc2c1F	none
O=C(O)c1ccc(NC2=C(N3CCOCC3)C(=O)c3ccccc3C2=O)cc1	none
CCn1c(=O)c2cc(C(=O)N(C)c3cc(C)ccc3OC)sc2c2ccccc21	none
COc1ccc(C(CNC(=O)C2CC(=O)N(Cc3ccccc3)C2)N2CCCC2)cc1 (stereo not drawn)	none
CN1CCN(c2ccc(NC(=O)c3ccc(-c4ccc(Br)cc4)o3)cc2)CC1	none
CCn1nc(C)c(NC(=O)CCSc2nc(-c3ccco3)cc(C(F)(F)F)n2)c1C	Apaf1 activ -246 | Rh110 interf act inactive | Apaf-1 act conf2 inactive
COC(=O)c1c(NC(=O)c2ccc(OC(C)C)cc2)sc2c1CC(C)(C)NC2(C)C	none
C=CCC[C@@H](Cc1ccc(F)cc1)C(=O)OC[C@@H]1CCCN1C(=O)[C@@H](CC=C)CC(=O)N(CCO)Cc1ccccc1	none
CCOC(=O)c1c(CN(C)C)n(C)c2c(O)c(N=NC(N)=O)c3ccc(Br)cc3c12	none
CCCCN(CC)S(=O)(=O)c1ccc(C(=O)N(CCCN(C)C)c2nc3cc(C)cc(C)c3s2)cc1	none
CC(C)c1ccc(/C=N/Nc2cc(N3CCOCC3)nc(N3CCOCC3)n2)cc1	none
Cc1ccc2[nH]c(=O)c(C(c3nnnn3CC3CCCO3)N3CCc4ccccc4C3)cc2c1 (stereo not drawn)	none
O=C(N/C(=C\c1ccccc1Cl)C(=O)N1CCOCC1)c1ccc([N+](=O)[O-])cc1	Apaf1 activ -309 | Rh110 interf act inactive | Apaf-1 act conf2 inactive
